In the library only some 9.2% were active in any assay of this set; here they are far more common.
L major viab = Leishmania major promastigote growth inhibition, primary screen; inhibition, % at 10 µM; Leishmania major promastigotes, resazurin fluorescence viability; AID 1063, 2008; hit rate 9% among 200,000; in the data active means inhibition above about 50%;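 further: promastigotes grown with compound for 44 hours at 28 °C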
PTEN del growth = growth suppression of PTEN-null HCT116, primary screen, cell-based, CellTiter-Glo; AID 827, 2007; viability, % at 10 µM; HCT116 PTEN-null viability, 60 h; stronger effect = lower value; hit rate 1.2% among 140,000;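 active means viability at or below a set limit, 4 SD under the median of all tested compounds, cut at about 3.7% in these data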;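 further: PTEN knockout HCT116 line with beta catenin targeted HCT116 as companion control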
Autophagy mod = autophagy modulators in MEF cells, primary screen, imaging, high-content, MEF GFP-LC3; MEF GFP-LC3 puncta imaging; test concentration mostly 10 µM; calls only at 10 µM (by protocol); hit rate 0.98% among 190,000;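 active means percentage of spot-positive cells more than 3 SD above its plate mean, without a fluorescence outlier flag or 80% toxicity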;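 further: spot-positive cell cutoff set from DMSO-treated cells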
Dynein transport = inhibitors of GR-EGFP nuclear translocation, primary screen, dynein cargo transport inhibitor project, imaging, high-content, 3617.4 mouse cells; hit rate 0.47% among 220,000; test concentration mostly 20 µM; stimulated with dexamethasone, 1 µM; stronger effect = lower value; AID 1381, 2008; z-score, hits read low;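 active means plate z-score of nuclear minus cytoplasmic receptor signal below a set negative limit, without overly bright fluorescence or cell loss, cut at about -3.5 in these data, passing the limit was not always enough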;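 further: z-score of nuclear minus cytoplasmic ring GR-EGFP intensity difference per well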
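medium = tetracycline-free induction medium containing charcoal-stripped FBS | also added = 1.0 µM final dexamethasone stimulus | schedule = 48 h induction, 1 h compound, 30 min dex at 37 °C | technique = fixed, Hoechst-stained cells imaged at 10x for EGFP | measure = GR-EGFP nuclear translocation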
bCat KO growth = primary screen for growth suppressors in beta-catenin knockout HCT116 cells (colon tumor, human). HCT116 beta-catenin knockout viability, CellTiter-Glo, 60 h; stronger effect = lower value. viability, % at 10 µM. hit rate 1.5% among 140,000. AID 818, 2007;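 active means viability at or under a set limit, the compound median less 4 SD, cut at about 6% in these data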;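 further: 0% = Hyamine 1622 control at 20 µM and 100% = untreated cell control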
The depositor's hits bear a star; i = inactive; . = no result given; + = active, no number.

SMILES	L major viab	PTEN del growth	Autophagy mod	Dynein transport	bCat KO growth
Clc1cccc(C[n+]2cc(-c3ccccc3)n3c2CCC3)c1	99*	70	i	0.013	69
CCn1c(O)c(N=NC(=O)c2cccs2)c2ccccc21	11	.	i	-1.3	.
CNC(=O)c1csc(-c2ccc(C)cc2)n1	-3	85	i	0.0071	87
CC(Sc1nc(-c2ccc(F)cc2)cs1)C(=O)Nc1ccc(Cl)cn1 (centres undefined)	61*	80	i	0.43	83
CCOc1ccccc1OCCCCOc1ccccc1F	34	94	i	-0.52	100
CCCN1CNc2c(c(=O)[nH]c(=S)n2-c2ccc(Cl)cc2)C1	0	.	i	-1	.
Cc1cccc(N2CCN(C(=O)CCn3c(=S)[nH]c4cc5c(cc4c3=O)OCO5)CC2C)c1 (centres undefined)	10	50	i	-1.2	42
O=c1c2c3c(sc2nc2n1CCC2)CCCCC3	12	.	+	1	.
CC(=O)Cc1cc(O)c2ccccc2c1OC(=O)c1ccccc1	25	.	i	2.3	.
CCOc1ccc(C(=O)N/N=C(\c2ccccc2)c2ccccn2)cc1	99*	2.6*	i	0.088	3.7*
CCC(C)NC(=O)C1CCN(S(=O)(=O)c2cc([N+](=O)[O-])ccc2Cl)CC1 (centres undefined)	.	.	.	0.29	.
Cc1c(N=C2SCC(=O)N2/N=C\c2ccc(Br)cc2)c(=O)n(-c2ccccc2)n1C	76*	87	i	-0.66	85
OC1CCNC(=S)N1c1ccccc1 (centres undefined)	-5	.	i	0.25	.
CCCn1c(C)cc(C(=O)COc2ccc(C)nc2[N+](=O)[O-])c1C	0	10	i	0.25	13
O=C(CN1CCC(N2CCCCC2)CC1)N1CCCc2ccccc21	64*	84	i	-0.62	79
Oc1c(C(Nc2ccccn2)c2cccnc2)cc(Cl)c2cccnc12 (centres undefined)	94*	4	+	-0.14	3.6*
CC1(CC(=O)N/N=C/c2cc(Br)c(O)cc2O)OCCO1	91*	74	i	-0.61	81
COCCn1c(SCC(=O)Nc2sccc2C(N)=O)nnc1-c1ccncc1	-3	.	i	-0.81	.
CCCCn1c2nc3ccccc3nc2c2c(=O)n(-c3ccccc3)cnc21	15	69	i	2.1	83
Cc1cccc(/C=N/Nc2cc(N3CCOCC3)nc(N3CCOCC3)n2)c1	87*	13	+	-0.17	19
COc1ccc(S(=O)(=O)N2CCOCC2)cc1NC(=O)COC(=O)c1ccc(C)s1	-1	.	i	-0.24	.
Cc1ccc(Cl)cc1N(Cc1ccc(C(=O)NCc2cccnc2)cc1)S(=O)(=O)c1ccccc1	83*	64	i	1.5	68
Cc1cccc(N2CC(c3nc4ccccc4[nH]3)CC2=O)c1 (centres undefined)	3	.	i	1.2	.
COC(=O)c1cc(S(=O)(=O)n2nc(C)c(Br)c2C)c(Cl)cc1Cl	89*	76	i	-2.1	80
Fc1ccc(Oc2nc(-c3ccccc3)nnc2C(F)(F)F)cc1	-9	95	i	-2	90
SMILES	L major viab	PTEN del growth	Autophagy mod	Dynein transport	bCat KO growth
CCN(CC)c1ccc(/C=N/NC(=O)c2cccc(S(=O)(=O)Nc3ccccc3OC)c2)cc1	19	.	i	-0.46	.
COc1ccc(NS(=O)(=O)c2cccc(C(=O)N/N=C(\C)c3ccncc3)c2)cc1	59*	88	i	-0.051	84
Cc1ccc(-c2cc(C(=O)Nc3cccnc3)c3ccccc3n2)o1	3	86	i	-4.4*	86
CN(C)c1ccc(CNC(=O)C2CCC(CNc3c(N4CCCCC4)c(=O)c3=O)CC2)cc1 (centres undefined)	.	.	.	-0.23	.
COCCCNC(=O)C1CCN(C(=O)c2cc3sccc3n2Cc2ccc(F)cc2)CC1	14	68	i	0.86	67
COc1ccc(Oc2nnc(-c3ccc(C)cc3)c3ccccc23)cc1	-4	93	i	-0.9	102
O=C(CN1CCN(Cc2ccccc2Cl)CC1)N=Nc1c(O)[nH]c2ccccc12	7	59	i	0.072	70
N#C/C(=C\c1cn(Cc2cccc(F)c2)c2ccccc12)C(=O)NCc1ccco1	38	88	i	2.7	93
Cc1oc(C)c2c(=O)ccc3c(c12)OC(N)=C(C#N)C3c1ccc(F)cc1 (centres undefined)	60*	97	i	1.7	115
O=C(O)c1ccc(S(=O)(=O)c2ccc(Sc3ccc(C(=O)O)c(C(=O)O)c3)cc2)cc1	-11	.	i	0.51	.
COc1ccc(CC(=O)Nc2ccc(OC)nc2)cc1	-3	.	i	-0.16	.
O=C(Nc1ccc2c(c1)nc1n2CCN(Cc2ccccc2)C1)c1cccs1	48	102	i	-0.55	106
CCCCCOc1ccc(CSC(=N)N)cc1[N+](=O)[O-]	100*	1.3*	i	-1.7	1.9*
Cc1cccc2nc(CSc3nc4ccccc4o3)cn12	64*	86	i	0.31	89
O=C(CC1Nc2ccccc2NC1=O)Nc1cc(Cl)cc(Cl)c1 (centres undefined)	51*	3.6*	i	0.9	1.9*
Cn1nc(-c2ccccc2)c2nc3ccccc3nc21	-5	81	+	-0.41	82
O=C(Nc1ccccn1)C(=O)N1CCCCC1	-2	101	i	-0.49	91
Cc1csc(NC(=O)CSc2nnc(-c3ccccn3)n2-c2ccc(C)c(C)c2)n1	68*	93	i	0.28	87
CC(C)C(C)(C#N)NC(=O)CSc1nc(C2CCCCC2)n(-c2ccccc2)n1 (centres undefined)	80*	72	i	-0.52	83
Cc1cccc2sc(NNC(=O)c3ccc(S(=O)(=O)N4CCCC(C)C4)cc3)nc12 (centres undefined)	96*	4	i	0.79	1.9*
CCn1cc(CNC(=O)c2cc(-c3cc(OC)ccc3OC)nc3ccccc23)c(C)n1	56*	88	i	-0.42	92
CC1CCCC(C)N1CC(O)COc1c(F)cc(Br)cc1F (centres undefined)	74*	.	i	-0.23	.
Fc1ccccc1CN1CCCN(C(=S)Nc2cccc(Cl)c2)C1	86*	.	i	1.2	.
COc1ccc2[nH]c(=O)c(CN(C(=O)NC3CCCCC3)C3CCCC3)cc2c1	100*	91	i	0.79	92
